Results from different studies.
Protocols differ between the studies behind these lines.
Cell line: A549
Effect on: cell growth or viability

O=C(CN1C(=O)/C(=C/c2cccc(O)c2)SC1=S)Nc1ccccc1 — inhibition (MTT; 10 µM): 14.5%
O=C(/C=C/c1ccc2c(ccn2S(=O)(=O)c2ccccc2)c1)NO — GI50 (SRB; 48 h): 1 µM
COc1cc([C@@H]2c3cc4c(cc3[C@@H](O[C@@H]3O[C@@H]5CO[C@@H](C)O[C@H]5[C@H](O)[C@H]3O)[C@H]3COC(=O)[C@H]23)OCO4)cc(OC)c1O — IC50 (MTT; 72 h): 0.54 µM
O=C(CN1C(=O)/C(=C/c2cccc(Cl)c2)SC1=S)Nc1ccccc1 — inhibition (MTT; 10 µM): 25.9%
O=C1Nc2ccccc2C1=NNc1nnc(Cc2ccccc2)c2ccccc12 — inhibition (30 µM): 81.1%
COc1cccc2c1C(=O)c1c(O)c3c(c(O)c1C2=O)C[C@@](O)(C(=O)CO)C[C@@H]3O[C@H]1C[C@H](N)[C@H](O)[C@H](C)O1 — GI50 (SRB; 48 h): < 10 µg/mL
CS(=O)(=O)CCNCc1ccc(-c2ccc3ncnc(Nc4ccc(OCc5cccc(F)c5)c(Cl)c4)c3c2)o1 — EC50 (MTT; 72 h): 67 µM
O=C(CN1C(=O)/C(=C/c2ccccc2)SC1=S)Nc1ccccc1 — inhibition (MTT; 10 µM): 43.3%
Cn1c(=O)c(NN=C2C(=O)Nc3ccc(F)cc32)nc2ccccc21 — inhibition (30 µM): 53.2%
O=C(CN1C(=O)/C(=C/c2ccc(Cl)cc2Cl)SC1=S)Nc1ccccc1 — inhibition (MTT; 10 µM): 4.43%
CCN(CC)CCNC(=O)c1c(C)[nH]c(/C=C2\C(=O)Nc3ccc(F)cc32)c1C — inhibition (30 µM): 85.7%
COc1ccccc1OCCNCC(O)COc1cccc2[nH]c3ccccc3c12 (centres unmarked) — viability (CCK-8; 100 µM, 72 h): < 50%
CCCCc1nc(Cl)c(CO)n1Cc1ccc(-c2ccccc2-c2nn[nH]n2)cc1 — EC50 (MTT; 72 h): 63 µM
C[C@]12CC[C@@H]3c4ccc(O)cc4CC[C@H]3[C@@H]1CC[C@@H]2O — EC90 (ATP luminescence; 72 h): 56.1 µM
COc1ccc(CCNCC(O)COc2cccc(C)c2)cc1OC (centres unmarked) — viability (CCK-8; 100 µM, 72 h): < 50%
CC(C)c1ccc(/C=C2\SC(=S)N(CC(=O)Nc3ccccc3)C2=O)cc1 — inhibition (MTT; 10 µM): 22.5%
COC(C)(C)CCC[C@](C)(O)[C@H]1CC[C@]2(C)[C@@H]1[C@H](O)C[C@@H]1[C@@]3(C)CC[C@H](O)C(C)(C)[C@@H]3CC[C@]12C — IC20 (MTT; 72 h): 0.66 µM
COc1ccc2c(c1)C(=NNc1nc(-c3ccc(OC)c(OC)c3)nc3ccccc13)C(=O)N2 — inhibition (30 µM): 17%
CC(C)=CCC[C@](C)(O)[C@H]1CC[C@]2(C)[C@@H]1[C@H](O)C[C@@H]1[C@@]3(C)CC[C@H](O[C@@H]4O[C@H](CO)[C@@H](O)[C@H](O)[C@H]4O[C@@H]4O[C@H](CO)[C@@H](O)[C@H](O)[C@H]4O)C(C)(C)[C@@H]3CC[C@]12C — IC80 (MTT; 72 h): > 100 µM
O=C(CN1C(=O)/C(=C/c2ccco2)SC1=S)Nc1ccccc1 — inhibition (MTT; 10 µM): 39.5%
